High-throughput results as filed in PubChem BioAssay.
The list is not random: actives were taken first. Their share in the collection is about 1.3%.
mABHD4 FP – ABHD4 (mouse) inhibition, primary FP screen. Q8VD66. purified mABHD4, FP-Rh probe fluorescence polarization. inhibition, % at 8.92 µM. hit rate 0.54% among 370,000. AID 720543;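 active = inhibition exceeding the mean over every tested compound plus 3 SD, cut at about 30% in these data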
Target sequence (Q8VD66 whole entry, looked up): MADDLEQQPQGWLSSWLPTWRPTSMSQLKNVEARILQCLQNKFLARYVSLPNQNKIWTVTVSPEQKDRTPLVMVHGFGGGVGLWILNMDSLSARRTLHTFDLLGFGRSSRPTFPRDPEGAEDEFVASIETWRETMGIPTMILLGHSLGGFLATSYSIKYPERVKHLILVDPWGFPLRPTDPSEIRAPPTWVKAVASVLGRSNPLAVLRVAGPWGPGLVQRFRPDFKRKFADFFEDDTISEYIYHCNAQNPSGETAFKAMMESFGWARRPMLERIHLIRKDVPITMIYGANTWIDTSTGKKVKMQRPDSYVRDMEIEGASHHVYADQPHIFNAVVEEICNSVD
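Assay system: mABHD4 protein; medium: HEPES pH 7.0, NaCl, Pluronic buffer; dosing: 8.92 µM, single dose; schedule: 45 min + 60 min at 25 °C; signal: FP readout, ex 525 nm / em 598 nm; read-out: normalized percent inhibition of probe labeling; repeats: single replicate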
HTRA1 inh – inhibitors of human serine peptidase HTRA1 | inhibition, % at 5.96 µM | hit rate 0.5% among 340,000 | recombinant HTRA1, FP-rhodamine activity-based probe, fluorescence polarization | Q92743; in the data active = inhibition above about 36%
TCR CD3 inh – human TCR-CD3 binding inhibition; inhibition, % at 9.4 µM; hit rate 0.37% among 360,000; TAMRA-labeled TCR probe fluorescence, biochemical; AID 651800; in the data active = inhibition above about 19%;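 note: recombinant mutant TCR 2C K166C tagged with TAMRA read by polarization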
DDE Tn7 FP inh – disrupts Tn7 cyclic peptide binding to fibrin D-Dimer-E complex; FP displacement of FITC-Tn7 peptide from fibrin DD(E); 0% = median of compound wells per plate; inhibition, % at 8.3 µM; hit rate 0.13% among 370,000; AID 720508;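 active = inhibition above the mean of compounds falling within the control limits plus 3 SD of them, cut at about 14% in these data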
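Measure: % inhibition scaled between sample-field median and high-control FP; Test system: human fibrin DD(E); Quantity: 2 µM final DD(E) protein; Doses: one dose, 8.3 µM nominal; Schedule: compound with protein 10 min, then 3 h after probe, room temperature; Detection: fluorescence polarization; Medium: Tris buffer with calcium and detergent, pH 7.8.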
DDE Tn6 FP inh – DD(E)-Tn6 binding inhibition, primary FP screen. hit rate 0.21% among 370,000. inhibition, % at 8.3 µM. AID 720509. Fibrin DD(E) TRITC-Tn6 fluorescence polarization displacement;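 active = inhibition above a per-campaign cutoff: mean of compounds within control limits plus 3 SD, cut at about 15% in these data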
mABHD4 conf – ABHD4 (mouse) inhibition, FP confirmation; purified mABHD4, FP-Rh probe fluorescence polarization; shares compounds with mABHD4 FP; hit rate 55% among 1,800; inhibition, % at 8.92 µM;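 active = mean inhibition across replicates above the hit cutoff set in the primary screen, cut at about 30% in these data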
Large screens that a line does not name were inactive (follow-up assays come after a bar, where shown).

Cc1ccc(S(=O)(=O)NCCC(=O)N(C)Cc2cccs2)cc1	none
CN(C)S(=O)(=O)c1ccc(Cl)c(C(=O)OCC(=O)c2ccco2)c1	none
Cc1c(C)n(CCC(=O)O)c2ccccc12	none
CCC(=O)NC1=C(Cl)C(=O)C(NC(=O)CC)=C(Cl)C1=O	mABHD4 FP 34.5 | mABHD4 conf 39.9
O=C(O)CN1C(=O)/C(=C2\SC(=S)N(C(Cc3ccccc3)C(=O)O)C2=O)c2ccccc21 (stereo unspecified)	mABHD4 FP 56 | mABHD4 conf 45
O=C(O)/C=C/c1cccc(NC(=O)Nc2ccc([N+](=O)[O-])cc2)c1	mABHD4 FP 30 | mABHD4 conf inactive
CCOC(=O)C1=NN(C(=O)c2ccccc2)C(O)(c2ccc(C)cc2)C1 (stereo unspecified)	none
CC1CCCC(C)N1C(=O)COC(=O)CCC(=O)c1cccs1 (stereo unspecified)	mABHD4 FP 60 | mABHD4 conf inactive
CCC(C)c1ccccc1NC(=O)COC(=O)c1ccc(C)c(NC(=O)c2ccco2)c1 (stereo unspecified)	mABHD4 FP 49 | mABHD4 conf inactive
CC(=O)c1ccc2c(c1)C1C=CCC1C(c1ccncc1)N2 (stereo unspecified)	none
COCCN=c1scc(-c2ccccc2)n1/N=C/c1c[nH]c2ccccc12	none
CCCCCCCN(c1ccccc1)[C@@H]1C[C@H]2CCCC(=O)N3CC[C@@H](C1)[C@@H]23	mABHD4 FP 31 | mABHD4 conf 53
CSc1ccc(CN(C)C(=O)CNC(=O)CNS(=O)(=O)c2ccc(C)c(C)c2)cc1	none
CCNC(=O)C1(C)CCN(C(=O)c2cccc(OC(F)(F)F)c2)C1 (stereo unspecified)	none (no result: HTRA1 inh)
CCOc1ccc(NC(=O)C2CC(=O)N(CCc3ccccc3)C2)cc1OC (stereo unspecified)	none
CC(C)(C)/C(O)=C/c1nc2cc(Cl)ccc2oc1=O	mABHD4 FP 32 | mABHD4 conf inactive
Clc1ccccc1/C=N/NC1=Nc2cccc3cccc1c23	none
COc1cccc(NC(=O)C2CCN(S(=O)(=O)c3ccc4[nH]c(=O)oc4c3)CC2)c1	mABHD4 FP 42 | mABHD4 conf 43
C=CCNc1nc(Nc2ccc(OC)c(OC)c2)c2sc(-c3ccccc3)cc2n1	mABHD4 FP 42 (no result: HTRA1 inh) | mABHD4 conf 51
COC(=O)c1ccc(=O)c2nc3/c(=C/O)c(O)cc(=O)c3[nH]c12	mABHD4 FP 57.2, HTRA1 inh 60.8, TCR CD3 inh 140.1 | mABHD4 conf 59.1
COc1ccc(-c2nn(-c3ccccc3)cc2/C=N/NS(=O)(=O)c2ccccc2)cc1	none
O=C(Oc1ccc(/C=N/NC(=O)c2ccccc2F)cc1)c1ccccc1	none
COc1ccc2[nH]c3c(NCCC4=CCCCC4)ncnc3c2c1	mABHD4 FP 38.6 | mABHD4 conf 60.5
CCOC1=CC2=C(C(=O)C(Cl)=CC2=O)[C@@H]2CN(S(=O)(=O)c3ccc(C)cc3)[C@@H](c3ccccc3)[C@H]12	mABHD4 FP 89 (no result: HTRA1 inh) | mABHD4 conf 101
CC(Sc1n[nH]c(N)n1)C(=O)Nc1cccc(S(=O)(=O)N2CCOCC2)c1 (stereo unspecified)	none
O=C(Nc1ccc([N+](=O)[O-])cc1)C(=O)Nc1cccc(C(=O)O)c1	mABHD4 FP 30 | mABHD4 conf inactive
COC(=O)C1=C(C)N(Cc2ccc(C(F)(F)F)cc2)C(=NCc2ccccc2)NC1c1ccccc1 (stereo unspecified)	mABHD4 FP 33 (no result: HTRA1 inh) | mABHD4 conf 48
CCOc1ccc(C(=O)NCC(=O)NCC(c2ccco2)N2CCCCC2)cc1 (stereo unspecified)	none
CCc1cc(C(=O)N=Nc2c(O)[nH]c3ccc([N+](=O)[O-])cc23)c2ccccc2n1	mABHD4 FP 40 | mABHD4 conf 41
CC1=C([N+](=O)[O-])C(c2cccc(Br)c2)C2=C(N1)c1ccccc1C2=O (stereo unspecified)	mABHD4 FP 30 | mABHD4 conf 35
COc1ccc(C(=O)Oc2ccc3ccc(=O)oc3c2)cc1	none
Clc1ccc2c(N/N=C/c3cccc(Br)c3)ccnc2c1	mABHD4 FP 32 | mABHD4 conf 31
COc1ccc(OC)c(NC(=O)Nc2ccc(O)c3ccccc23)c1	mABHD4 FP 33 | mABHD4 conf 41
CCC(C)COC(c1ccccc1)(c1ccccc1)C(Oc1nc(C)cc(C)n1)C(=O)O (stereo unspecified)	mABHD4 FP 31 | mABHD4 conf 35
Oc1ccc(CN2CCCCC2)c2cccnc12	none
CCCOc1ccc(/C=N/Nc2ccccc2[N+](=O)[O-])c(O)c1	none
CC(=O)Nc1cccc(/C(C)=N/Nc2ccc(S(=O)(=O)Nc3ccccc3C(=O)O)cc2[N+](=O)[O-])c1	mABHD4 FP 42 | mABHD4 conf 63
COc1ccc(NC(=S)Nc2ccc(N)c([N+](=O)[O-])c2)cc1	mABHD4 FP 33.8 | mABHD4 conf inactive
O=C(CN(Cc1cccs1)C(=O)CCC(=O)Nc1ccccn1)NCc1ccccc1	none
CCOc1ccc(C(=O)N/N=C(/C)C2C(=O)c3ccccc3C2=O)cc1	none
COc1cc(CNc2ccc(N3CCCC3)cc2)ccc1OCc1ccccc1	none
Cc1cc(C(=O)NNC(=S)NC(=O)/C=C/c2ccccc2Cl)n[nH]1	none
COC(=O)N/N=C/c1cc(N=Nc2ccccc2Cl)ccc1O	none
Cc1cc(-c2ccc3c(c2)COc2c4ccccc4nn2-3)on1	mABHD4 FP 31 | mABHD4 conf inactive
CCc1ccc(C=NC23CN4CN(CN(C4)C2)C3)s1	none
Cc1cc(C(=O)NC2CCCc3c2cnn3-c2ccc(C)c(C)c2)n(C)n1 (stereo unspecified)	none
CC1OC2CC(=O)OC2C2=C1C(=O)c1c(O)cccc1C2=O (stereo unspecified)	mABHD4 FP 38 (no result: HTRA1 inh) | mABHD4 conf 35
O=C1NC(=O)/C(=C\c2ccc(O)cc2O)S1	mABHD4 FP 30 | mABHD4 conf inactive
CCNC(=O)CN(CCc1ccccc1)S(C)(=O)=O	none
Cc1ccc2nc(CSc3nc(C)cc(C)c3C#N)[nH]c2c1	mABHD4 FP 44.3 | mABHD4 conf inactive
O=C(N/N=C/c1c(O)n(Cc2ccccc2)c(=O)c2ccccc12)c1cccnc1	mABHD4 FP 62.2 | mABHD4 conf 73.0
Cn1cnnc1Sc1ccc(/C=C(\CCC(=O)O)c2nc3ccccc3s2)cc1[N+](=O)[O-]	none
Nc1[nH]n(-c2ccccc2)c(=O)c1N=Nc1ccc2c(c1)OCCO2	mABHD4 FP 30 | mABHD4 conf inactive
O=C(Nc1nnc(C2CC2)o1)c1ccc(S(=O)(=O)N2CCCCC2)cc1	none
CCCOc1cc(N)ccc1C(=O)OCCN(CC)CC	none
CN(CC(=O)Nc1ccc(N2CCOCC2)cc1)C(=O)C1CCCC1	none
CC(=O)NC(c1ccco1)c1cc(F)c2cccnc2c1O (stereo unspecified)	none
